SIRT5 inh: sirtuin-5 (human) deacylase inhibition; Q9NXA8; Purified SirT5, succinyl-peptide AMC, trypsin-coupled fluorescence; inhibition, % at 15 µM; actives 1.1% (n = 330,000); AID 652115; in the data active = inhibition above about 15%; inconclusive = no clear call, values can overlap the other calls
Target sequence (Q9NXA8 whole entry, looked up): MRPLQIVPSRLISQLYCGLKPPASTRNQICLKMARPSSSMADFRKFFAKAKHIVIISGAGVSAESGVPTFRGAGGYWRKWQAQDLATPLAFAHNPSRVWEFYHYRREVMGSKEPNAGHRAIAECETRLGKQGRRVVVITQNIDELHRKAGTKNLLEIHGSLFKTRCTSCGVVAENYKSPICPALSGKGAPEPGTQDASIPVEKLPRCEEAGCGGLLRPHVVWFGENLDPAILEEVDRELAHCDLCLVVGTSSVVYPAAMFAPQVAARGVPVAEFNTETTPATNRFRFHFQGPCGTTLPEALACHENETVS
PGC1a acetyl inh: PGC1a acetylation modulation, inhibitor mode; U2OS PGC1a acetylation, AlphaScreen anti-acetyl-lysine; with virally co-expressed GCN5 acetyltransferase; inhibition, % at 15.6 µM; actives 0.17% (n = 350,000); AID 651687;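 active = every replicate shows inhibition of at least 40%; inconclusive = mean inhibition at least 40% but some replicate below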;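 note: 0% = neutral control wells and 100% = positive control wells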
DENV2 CPE rescue: inhibitors of DENV2 cytopathic effect; AID 651640; DENV2-infected cells, cytopathic effect rescue, plate reader; CPE inhibition, % at 9.99 µM; actives 1.7% (n = 350,000); in the data active = CPE inhibition above about 20%, passing the limit was not always enough; inconclusive = no clear call, values can overlap the other calls; tested in BHK-21 cells;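 note: 0% = median of neutral control wells and 100% = median of positive control wells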
Statin myotox sup: suppression of simvastatin myotoxicity; C2C12 myotubes + simvastatin, ATP luminescence, 48 h; scaled: DMSO 0, geranylgeraniol control 100; rescue of ATP level, % at 7.49 µM; actives 0.78% (n = 330,000);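 active = mean ATP rescue above about 67%, or every replicate alone reaching that limit, limit read from the data, passing the limit was not always enough; inconclusive = no clear call, values can overlap the other calls; inactive = mean under the limit and some replicate under it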;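 note: myotubes were challenged with 10 µM simvastatin during compound exposure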
S100A4 MyoIIA: blocks human S100A4 binding to myosin IIA peptide; P26447; S100A4/TAMRA-MyoIIA peptide fluorescence polarization; inhibition, % at 10.7 µM; actives 0.14% (n = 360,000); AID 652163;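 active = mean inhibition of at least 70% across replicates, with every replicate also reaching that level; inconclusive = mean inhibition reaches 70% but some replicates fall short; inactive = mean inhibition below 70%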
Target sequence (P26447 whole entry, looked up): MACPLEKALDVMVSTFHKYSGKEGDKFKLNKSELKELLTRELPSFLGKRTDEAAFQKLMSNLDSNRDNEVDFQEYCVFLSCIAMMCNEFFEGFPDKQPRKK
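incubation = readout 5 min after mixing, signal stable up to 60 min | system = S100A4 monomer protein | buffer or medium = HEPES pH 7.2 with CaCl2, KCl, NaCl, DTT, Triton | benchmarks = neutral control DMSO, positive control TFP | also added = fluorescent myosin IIA peptide, 5 nM | compound dosing = one concentration per compound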
Numbers without * were called inactive; ? = inconclusive; · = no result given. A selection: hits, their analogues and other compounds. The true share with any hit is near 2.9%.

SMILES	SIRT5 inh	PGC1a acetyl inh	DENV2 CPE rescue	Statin myotox sup	S100A4 MyoIIA
C[C@@H]1CN([C@H](C)CO)C(=O)c2cc(C#Cc3cccc(F)c3)cnc2O[C@@H]1CN(C)C(=O)C1CCOCC1	·	12	·	22	·
COc1ccc(NS(=O)(=O)c2cccs2)cn1	-1	-13	24*	-3	-6
CC(C)Oc1ccc(C(=O)NCc2ccco2)cc1	·	6	·	127*	·
O=C(C[C@@H]1C[C@H]2c3cc(NC(=O)C4CCOCC4)ccc3O[C@H]2[C@H](CO)O1)NCc1ccccc1F	-3	-7	-3	-4	-1
C[C@@H]1CN([C@@H](C)CO)C(=O)c2cc(C#CC(C)(C)O)cnc2O[C@H]1CN(C)C(=O)c1ccccc1F	0	14	-7	-3	8
C[C@H](CO)N1C[C@H](C)[C@@H](CN(C)CC2CCCCC2)Oc2ccc(NC(=O)NC3CCCCC3)cc2C1=O	1	0	-17	5	-7
CC(C)C[C@H]1CN([C@@H](Cc2ccc(O)cc2)CN2CCC[C@@H]2CN2C(=S)NC[C@@H]2Cc2ccccc2)C(=S)N1CC1CCCCCC1	·	-15	1	8	-1
Cc1cc(Cl)c(S(=O)(=O)N2CC(C)OC(C)C2)cc1OCC(N)=O (centres undefined)	·	-17	·	135*	·
C[C@@H]1CN([C@H](C)CO)C(=O)c2cc(C#CCN(C)C)cnc2O[C@H]1CN(C)C(=O)Nc1cccc(F)c1	4	-11	-4	7	-4
CCOC(=O)N1CCN(C(=O)CCn2nc(-c3ccccc3)ccc2=O)CC1	-1	·	7	·	1
CC(C)NC(=O)Nc1ccc2c(c1)CC(=O)N([C@@H](C)CO)C[C@@H](C)[C@H](CN(C)Cc1ccc(C(=O)Nc3ccccc3N)cc1)O2	-3	-4	2	26	10
CCCC(=O)N1CC2(C1)CN(C(=O)C1CCCCC1)[C@@H](CO)c1[nH]c3cc(OC)ccc3c12	2	·	22*	·	4
CC(C)NC(=O)Nc1ccc2c(c1)C(=O)N([C@H](C)CO)C[C@H](C)[C@H](CN(C)C(=O)Nc1ccc3c(c1)OCO3)O2	-5	-1	0	-21	5
O=C(OCc1ccccc1)N1CCC2CC1c1ccc(N3CCNCC3)cc12 (centres undefined)	-2	0	75*	-14	-6
Cc1noc(C)c1S(=O)(=O)N(C)C[C@@H]1Oc2ccc(NC(=O)CCCCCC(=O)Nc3ccccc3N)cc2CC(=O)N([C@@H](C)CO)C[C@@H]1C	3	-3	29*	·	0
CNC(=O)c1sc(SC)cc1-c1ccc(Cl)cc1	·	-7	·	9	·
CC(C)(C)NC(=O)C(C1CC1)n1c(-c2ccccc2)nc2ccccc21 (centres undefined)	4	·	-3	·	3
Cc1ccc(NC(=O)CC2COc3ccccc3O2)cc1 (centres undefined)	·	21	·	113*	·
Cc1cc(C)nc(SCC(=O)NC2=NN=C(c3ccc(Br)cc3)CS2)n1	·	7	·	145*	·
COc1ccc(NC(=O)Nc2cccc3c2O[C@@H](CN(C)C(=O)Nc2cccc4ccccc24)[C@H](C)CN([C@H](C)CO)C3=O)cc1	·	-3	2	98*	·
C[C@@H]1CCCCO[C@H](CN(C)CC2CC2)[C@@H](C)CN([C@@H](C)CO)C(=O)c2cc(NS(=O)(=O)c3ccc(F)cc3)ccc2O1	-1	6	5	·	-21
C[C@@H]1CN([C@H](C)CO)C(=O)Cc2cc(NS(=O)(=O)c3ccc(Cl)cc3)ccc2O[C@H]1CN(C)CC1CCCCC1	14	10	-3	124*	1
Cc1noc(C)c1NC(=O)Nc1ccc2c(c1)C(=O)N([C@@H](C)CO)C[C@@H](C)[C@@H](CN(C)C(=O)Nc1ccccc1)OCCCC[C@@H](C)O2	0	-3	22*	55	9
CCCC#Cc1ccc2c(c1)O[C@H](CN(C)C(=O)c1ccccc1F)[C@H](C)CN([C@H](C)CO)S2(=O)=O	18*	-9	2	-15	18
CCCNC(=O)NC[C@@H]1[C@@H](c2ccc(C3=CCCC3)cc2)[C@@H](CO)N1C(=O)CC	11	4	116*	-5	20
SMILES	SIRT5 inh	PGC1a acetyl inh	DENV2 CPE rescue	Statin myotox sup	S100A4 MyoIIA
N#C[C@H]1[C@@H](c2ccccc2C2=CCCC2)[C@H](CO)N1C(=O)C1CCCC1	-5	7	41*	·	-3
O=C(Nc1ccccc1)N1CCCCN2[C@H](CO)[C@@H](c3ccc(C#CC4CC4)cc3)[C@@H]2C1	1	4	10	·	1
COCCNC(=O)C[C@@H]1CC[C@H]2[C@H](COc3ccc(NC(=O)Nc4cccc(F)c4)cc3C(=O)N2C)O1	23*	2	3	-35	2
CCC(=O)Nc1ccc2c(c1)C(=O)N(C)C[C@H](OC)[C@@H](C)CN(CC1CC1)[C@H](C)CO2	-6	3	4	-2	-29
O=C1ON=C(c2ccccc2)/C1=C/c1ccco1	20*	4	0	10	-51
Cc1ccc(C2/C(=C(/O)c3cnn(-c4ccccc4)c3C)C(=O)C(=O)N2CCN2CCOCC2)o1 (centres undefined)	·	-5	·	126*	·
O=C(Cc1ccccn1)NCC[C@@H]1CC[C@@H](NS(=O)(=O)c2ccc(F)cc2)[C@@H](CO)O1	0	7	7	2	11
O=C(C[C@H]1CC[C@@H]2[C@H](COC[C@@H](O)CN2C(=O)Cc2ccccc2)O1)NC1CCC1	3	0	-4	12	3
O=C(N[C@H]1CC[C@H](CCNC(=O)c2ccccc2F)O[C@@H]1CO)c1ccc2c(c1)OCO2	-2	1	-6	0	-9
CCOc1ccc(/C=C2\SC(=S)N(CCC(=O)Nc3cccc(C(=O)O)c3)C2=O)cc1	1	7	32*	5	0
COc1ccc(CNC(=O)C[C@@H]2C=C[C@@H](NC(=O)c3cccc(F)c3)[C@@H](CO)O2)cc1	-4	7	6	-3	-15
Cc1noc(C)c1NC(=O)N[C@@H]1CC[C@@H](CCNC(=O)C2CCCC2)O[C@@H]1CO	11	4	-4	-5	4
COc1ccccc1NC(=O)N1CC(=O)N2[C@H](C1)[C@@H](c1ccc(C#Cc3ccc(F)cc3)cc1)[C@@H]2CO	4	-4	69*	·	-2
C[C@@H]1CN([C@H](C)CO)C(=O)Cc2cc(NC(=O)CCN3CCOCC3)ccc2O[C@H]1CN(C)Cc1ccc2c(c1)OCO2	6	4	8	-16	123*
Cc1ccc(N(C(=O)c2csnn2)C(C(=O)NC2CCCCC2)c2ccccn2)cc1C (centres undefined)	-1	2	0	81*	1
COc1ccc(-c2cc(-c3cc(OC)ccc3O)[nH]n2)cc1	·	-7	·	-3	·
CN1C(=O)c2cc(NC(=O)c3ccc(F)cc3)ccc2OC[C@@H]2O[C@@H](CC(=O)O)CC[C@H]21	-3	0	5	3	10
Cc1noc(C)c1NC(=O)Nc1cccc2c1O[C@H](CN(C)C(=O)Nc1ccccc1)[C@H](C)CN([C@@H](C)CO)C2=O	-5	-9	-7	18	9
CCCNC(=O)N1CCC2(CC1)CN(C(=O)CC)[C@@H](CO)c1c2c2ccc(OC)cc2n1C	·	-11	-3	·	5
COC(=O)/C=C/c1ccc(-n2cncn2)cc1	3	0	-5	4	-1
O=C(NC1CCCC1)N1CCCCN2[C@H](C1)[C@H](c1ccc(/C=C/c3ccccc3)cc1)[C@@H]2CO	28*	4	-24	-5	16
COC(=O)c1cc(=O)n(CCc2ccccc2F)c(=Nc2ccc(F)c(Cl)c2)s1	-5	·	-1	110*	-2

Compound activity (PubChem BioAssay)
